{
  "source": "paper PMC4326595",
  "about": "(Molecular cancer therapeutics, 2014)",
  "assay_in_all_cases": "HDAC-Glo I/II luminescent assay",
  "format_in_all_cases": "biochemical",
  "key": {"HDAC 6": {"target": "T1, HDAC 6 (Homo sapiens, UniProt Q9UBN7)", "T1 sequence (Q9UBN7 1-1215)": "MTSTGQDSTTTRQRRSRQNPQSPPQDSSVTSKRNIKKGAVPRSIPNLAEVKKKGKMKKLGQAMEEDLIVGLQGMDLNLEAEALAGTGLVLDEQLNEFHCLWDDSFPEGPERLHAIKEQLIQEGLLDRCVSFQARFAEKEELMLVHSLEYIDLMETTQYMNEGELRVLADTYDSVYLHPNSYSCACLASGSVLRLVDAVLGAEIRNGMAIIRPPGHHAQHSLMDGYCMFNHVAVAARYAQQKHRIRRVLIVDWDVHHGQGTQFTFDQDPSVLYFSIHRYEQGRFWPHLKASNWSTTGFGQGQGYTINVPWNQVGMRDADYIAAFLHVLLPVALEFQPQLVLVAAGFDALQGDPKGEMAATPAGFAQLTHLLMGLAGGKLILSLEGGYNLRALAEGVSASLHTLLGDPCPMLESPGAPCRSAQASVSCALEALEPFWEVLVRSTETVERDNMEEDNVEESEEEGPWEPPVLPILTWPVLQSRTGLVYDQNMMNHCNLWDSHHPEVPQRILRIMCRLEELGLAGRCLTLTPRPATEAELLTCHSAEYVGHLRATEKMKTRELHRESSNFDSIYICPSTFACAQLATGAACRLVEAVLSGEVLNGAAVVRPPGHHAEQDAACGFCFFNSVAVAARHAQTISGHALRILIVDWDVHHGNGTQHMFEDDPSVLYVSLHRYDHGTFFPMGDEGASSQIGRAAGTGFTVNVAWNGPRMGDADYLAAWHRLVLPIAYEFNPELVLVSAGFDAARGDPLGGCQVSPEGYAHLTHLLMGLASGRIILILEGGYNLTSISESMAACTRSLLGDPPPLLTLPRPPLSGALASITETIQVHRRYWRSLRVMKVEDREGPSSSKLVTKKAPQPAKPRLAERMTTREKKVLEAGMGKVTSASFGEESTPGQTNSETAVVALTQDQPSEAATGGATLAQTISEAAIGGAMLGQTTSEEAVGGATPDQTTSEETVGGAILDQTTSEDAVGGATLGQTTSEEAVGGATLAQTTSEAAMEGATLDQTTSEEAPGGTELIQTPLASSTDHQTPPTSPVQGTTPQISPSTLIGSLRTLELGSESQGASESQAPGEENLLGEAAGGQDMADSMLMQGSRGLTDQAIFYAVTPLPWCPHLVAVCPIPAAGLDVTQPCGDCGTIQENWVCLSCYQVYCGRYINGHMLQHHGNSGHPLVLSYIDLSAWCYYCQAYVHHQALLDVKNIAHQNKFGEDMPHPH", "method_in_brief": "(§1)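 Recombinant human enzymes: HDAC1 C-terminal GST, HDAC2/8/10 C-terminal His, HDAC6 N-terminal GST, HDAC3 as NCOR1 complex; each at a level in the lower linear titration range giving similar signal. Test compound, 15-point 3-fold dilutions (DMSO), pre-incubated with enzyme 20–30 min, room temperature; HDAC-Glo I/II detection reagent added, luminescence read after 20 min. Quadruplicate wells; IC50 values determined.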"}, "HDAC 8": {"target": "T2, HDAC 8 (Homo sapiens, UniProt Q9BY41)", "T2 sequence (Q9BY41 1-377)": "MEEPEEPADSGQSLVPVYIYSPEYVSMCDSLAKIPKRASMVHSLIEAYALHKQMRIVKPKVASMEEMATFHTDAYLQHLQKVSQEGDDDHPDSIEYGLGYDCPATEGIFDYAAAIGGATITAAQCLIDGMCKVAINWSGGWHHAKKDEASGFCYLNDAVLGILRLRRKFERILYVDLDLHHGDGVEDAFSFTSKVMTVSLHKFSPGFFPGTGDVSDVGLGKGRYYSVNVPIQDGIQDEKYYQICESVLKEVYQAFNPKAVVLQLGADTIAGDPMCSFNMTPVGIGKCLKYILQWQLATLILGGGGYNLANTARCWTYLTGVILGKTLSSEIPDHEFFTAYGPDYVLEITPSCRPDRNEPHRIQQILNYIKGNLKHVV", "method_in_brief": "as §1"}, "HDAC 2": {"target": "HDAC 2 (Homo sapiens, UniProt Q92769)", "sequence (Q92769 whole entry)": "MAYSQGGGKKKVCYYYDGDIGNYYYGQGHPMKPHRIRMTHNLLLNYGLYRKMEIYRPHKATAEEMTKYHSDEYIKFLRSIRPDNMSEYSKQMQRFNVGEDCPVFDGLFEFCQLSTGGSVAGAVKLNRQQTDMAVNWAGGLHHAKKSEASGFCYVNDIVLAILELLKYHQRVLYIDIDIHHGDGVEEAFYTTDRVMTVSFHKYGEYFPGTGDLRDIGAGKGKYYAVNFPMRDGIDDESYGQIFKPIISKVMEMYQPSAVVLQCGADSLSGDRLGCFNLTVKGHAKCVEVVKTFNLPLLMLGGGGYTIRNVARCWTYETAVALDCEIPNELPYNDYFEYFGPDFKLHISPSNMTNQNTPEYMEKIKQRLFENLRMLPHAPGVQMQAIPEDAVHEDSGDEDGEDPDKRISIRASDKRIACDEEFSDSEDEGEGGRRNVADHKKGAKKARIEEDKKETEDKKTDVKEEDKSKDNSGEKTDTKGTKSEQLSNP", "method_in_brief": "as §1"}, "HDAC 1": {"target": "HDAC 1 (Homo sapiens, UniProt Q13547)", "sequence (Q13547 whole entry)": "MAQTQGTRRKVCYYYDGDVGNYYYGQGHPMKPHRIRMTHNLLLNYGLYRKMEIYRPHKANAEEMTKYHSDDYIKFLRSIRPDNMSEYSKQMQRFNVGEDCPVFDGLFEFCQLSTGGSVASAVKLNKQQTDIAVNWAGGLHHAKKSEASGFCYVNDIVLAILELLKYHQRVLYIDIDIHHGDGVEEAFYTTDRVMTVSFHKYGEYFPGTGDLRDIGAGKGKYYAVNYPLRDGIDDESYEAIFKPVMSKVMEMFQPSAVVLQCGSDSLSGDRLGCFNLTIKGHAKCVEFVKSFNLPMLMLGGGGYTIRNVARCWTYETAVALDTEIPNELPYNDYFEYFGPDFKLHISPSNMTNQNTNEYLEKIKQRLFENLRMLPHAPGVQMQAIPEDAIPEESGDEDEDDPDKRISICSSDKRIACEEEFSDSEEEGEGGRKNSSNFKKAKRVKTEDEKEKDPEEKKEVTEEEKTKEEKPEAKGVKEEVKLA", "method_in_brief": "as §1"}, "HDAC 10": {"target": "T3, HDAC 10 (Homo sapiens, UniProt Q969S8)", "T3 sequence (Q969S8 1-669)": "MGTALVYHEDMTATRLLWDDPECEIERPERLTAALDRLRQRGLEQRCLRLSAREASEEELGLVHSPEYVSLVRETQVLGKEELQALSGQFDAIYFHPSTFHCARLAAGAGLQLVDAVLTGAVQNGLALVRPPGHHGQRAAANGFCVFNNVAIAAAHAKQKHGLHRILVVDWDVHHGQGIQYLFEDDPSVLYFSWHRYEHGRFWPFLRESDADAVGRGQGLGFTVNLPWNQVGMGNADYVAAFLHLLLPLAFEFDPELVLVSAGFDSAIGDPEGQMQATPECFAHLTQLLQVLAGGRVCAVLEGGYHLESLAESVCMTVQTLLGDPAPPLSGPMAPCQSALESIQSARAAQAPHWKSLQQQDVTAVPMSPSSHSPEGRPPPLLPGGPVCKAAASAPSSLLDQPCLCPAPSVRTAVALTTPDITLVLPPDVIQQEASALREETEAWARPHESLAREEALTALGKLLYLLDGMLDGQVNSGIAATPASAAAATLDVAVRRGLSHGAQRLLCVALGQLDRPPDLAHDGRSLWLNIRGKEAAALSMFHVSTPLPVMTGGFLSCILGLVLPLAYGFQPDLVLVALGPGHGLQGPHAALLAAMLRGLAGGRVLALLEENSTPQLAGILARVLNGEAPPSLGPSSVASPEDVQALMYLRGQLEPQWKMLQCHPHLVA", "method_in_brief": "as §1"}, "HDAC 3/NCOR1": {"target": "HDAC 3/NCOR1 (Homo sapiens, UniProt O15379)", "sequence (O15379 whole entry)": "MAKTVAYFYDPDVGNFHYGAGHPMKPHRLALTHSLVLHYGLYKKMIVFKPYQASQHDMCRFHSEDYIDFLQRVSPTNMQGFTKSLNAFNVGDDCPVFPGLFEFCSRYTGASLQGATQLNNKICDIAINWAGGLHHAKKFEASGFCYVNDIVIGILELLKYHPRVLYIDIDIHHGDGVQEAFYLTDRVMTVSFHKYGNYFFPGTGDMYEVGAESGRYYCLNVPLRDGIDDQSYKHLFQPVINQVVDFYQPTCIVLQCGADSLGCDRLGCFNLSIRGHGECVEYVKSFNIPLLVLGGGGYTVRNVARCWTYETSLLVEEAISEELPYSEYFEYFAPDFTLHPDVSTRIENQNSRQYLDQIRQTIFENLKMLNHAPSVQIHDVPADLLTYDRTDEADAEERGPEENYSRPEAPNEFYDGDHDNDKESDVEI", "sequence (O75376 whole entry partner)": "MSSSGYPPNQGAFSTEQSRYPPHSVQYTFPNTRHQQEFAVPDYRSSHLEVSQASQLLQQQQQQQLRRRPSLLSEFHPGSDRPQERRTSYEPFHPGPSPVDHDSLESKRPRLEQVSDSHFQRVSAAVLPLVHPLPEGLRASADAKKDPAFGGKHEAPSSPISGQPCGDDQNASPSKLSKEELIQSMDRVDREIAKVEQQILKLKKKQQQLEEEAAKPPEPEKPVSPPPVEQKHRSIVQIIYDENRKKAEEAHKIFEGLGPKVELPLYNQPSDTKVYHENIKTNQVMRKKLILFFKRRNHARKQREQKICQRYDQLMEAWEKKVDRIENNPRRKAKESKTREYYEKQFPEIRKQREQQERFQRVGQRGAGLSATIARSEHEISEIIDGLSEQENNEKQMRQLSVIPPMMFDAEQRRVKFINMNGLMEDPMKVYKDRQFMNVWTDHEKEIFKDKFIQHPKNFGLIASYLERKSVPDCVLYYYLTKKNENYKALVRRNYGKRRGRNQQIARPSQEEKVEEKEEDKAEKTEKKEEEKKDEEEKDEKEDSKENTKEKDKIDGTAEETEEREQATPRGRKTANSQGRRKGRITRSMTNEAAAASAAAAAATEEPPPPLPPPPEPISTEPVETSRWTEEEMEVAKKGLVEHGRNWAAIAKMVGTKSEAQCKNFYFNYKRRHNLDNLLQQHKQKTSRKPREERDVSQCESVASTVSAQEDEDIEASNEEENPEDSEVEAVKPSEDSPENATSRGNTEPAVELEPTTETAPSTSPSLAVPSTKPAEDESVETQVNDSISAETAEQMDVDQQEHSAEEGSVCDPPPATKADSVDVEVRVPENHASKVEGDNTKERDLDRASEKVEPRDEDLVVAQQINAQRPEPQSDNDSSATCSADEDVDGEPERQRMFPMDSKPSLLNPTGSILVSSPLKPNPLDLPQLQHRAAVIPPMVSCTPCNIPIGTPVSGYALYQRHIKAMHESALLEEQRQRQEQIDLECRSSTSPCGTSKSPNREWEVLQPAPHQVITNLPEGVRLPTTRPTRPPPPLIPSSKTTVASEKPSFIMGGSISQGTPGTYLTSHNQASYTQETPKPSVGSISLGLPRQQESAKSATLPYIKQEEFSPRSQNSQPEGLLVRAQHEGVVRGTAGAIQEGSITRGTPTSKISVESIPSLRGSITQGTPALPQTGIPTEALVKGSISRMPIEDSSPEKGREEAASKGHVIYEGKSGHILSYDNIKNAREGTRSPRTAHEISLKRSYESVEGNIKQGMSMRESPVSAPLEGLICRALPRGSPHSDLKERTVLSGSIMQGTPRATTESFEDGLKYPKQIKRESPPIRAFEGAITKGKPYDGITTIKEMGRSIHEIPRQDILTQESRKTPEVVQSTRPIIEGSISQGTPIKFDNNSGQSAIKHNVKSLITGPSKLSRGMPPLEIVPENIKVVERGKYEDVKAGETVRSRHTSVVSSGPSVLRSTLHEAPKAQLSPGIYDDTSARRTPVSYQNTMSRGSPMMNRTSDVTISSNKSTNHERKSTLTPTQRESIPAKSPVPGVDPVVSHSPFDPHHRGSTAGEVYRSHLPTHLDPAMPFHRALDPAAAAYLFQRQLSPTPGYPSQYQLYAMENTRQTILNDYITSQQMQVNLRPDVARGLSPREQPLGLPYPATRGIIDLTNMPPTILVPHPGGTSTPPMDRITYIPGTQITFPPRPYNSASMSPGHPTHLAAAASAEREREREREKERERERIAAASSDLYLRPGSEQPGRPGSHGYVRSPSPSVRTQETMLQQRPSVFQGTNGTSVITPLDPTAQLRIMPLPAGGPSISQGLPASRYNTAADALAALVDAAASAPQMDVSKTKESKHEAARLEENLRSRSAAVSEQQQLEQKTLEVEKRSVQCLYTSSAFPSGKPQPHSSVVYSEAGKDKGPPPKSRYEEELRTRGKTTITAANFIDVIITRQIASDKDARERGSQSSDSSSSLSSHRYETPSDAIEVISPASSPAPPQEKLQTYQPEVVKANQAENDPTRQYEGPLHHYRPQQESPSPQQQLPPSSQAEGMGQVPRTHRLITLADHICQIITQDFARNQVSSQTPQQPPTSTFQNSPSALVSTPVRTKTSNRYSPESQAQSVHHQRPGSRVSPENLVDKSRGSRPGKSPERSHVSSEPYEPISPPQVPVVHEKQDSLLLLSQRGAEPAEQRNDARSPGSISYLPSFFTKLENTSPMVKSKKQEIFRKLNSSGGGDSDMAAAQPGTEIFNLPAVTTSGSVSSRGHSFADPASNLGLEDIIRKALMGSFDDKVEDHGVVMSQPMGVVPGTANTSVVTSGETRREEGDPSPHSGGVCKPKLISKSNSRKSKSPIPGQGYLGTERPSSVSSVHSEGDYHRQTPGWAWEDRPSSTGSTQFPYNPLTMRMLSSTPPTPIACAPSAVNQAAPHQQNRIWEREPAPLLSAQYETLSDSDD", "method_in_brief": "as §1"}},
  "data": [
    {"smiles": "COc1ccc(C=NNC(=O)CCCCCCC(=O)NO)cc1", "note": "[AB3]", "values": [
      {"measurement": "IC50", "setting": "HDAC 6", "result": 35.8, "unit": "nM"},
      {"measurement": "IC50", "setting": "HDAC 8", "result": 60.3, "unit": "nM"},
      {"measurement": "IC50", "setting": "HDAC 2", "result": 3.12, "unit": "nM"},
      {"measurement": "IC50", "setting": "HDAC 1", "result": 2.28, "unit": "nM"},
      {"measurement": "IC50", "setting": "HDAC 10", "result": 11.1, "unit": "nM"},
      {"measurement": "IC50", "setting": "HDAC 3/NCOR1", "result": 1.82, "unit": "nM"}
    ]}
  ]
}
